Assay results published in ChEMBL document CHEMBL1126608.

How the values were obtained:
[1] = biological target: Muscarinic acetylcholine receptor M3 (Cavia porcellus) (UniProt Q8VH26); experiment: Antagonist activity against muscarinic M3 receptor from guinea pig ileum; format: functional, tissue-based
Method in brief: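 Longitudinal guinea pig ileum strips suspended in oxygenated Krebs buffer; carbachol concentration-response curves with or without at least three increasing antagonist concentrations (5-min preincubation). Contraction as % of maximal carbachol response without antagonist.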

[2] = biological target: T1, Muscarinic acetylcholine receptor (Homo sapiens) (UniProt P20309+P08173+P11229+P08172+P08912); details: Cavia porcellus
[3] = biological target: T2, Muscarinic acetylcholine receptor M2 (Homo sapiens) (UniProt P08172); experiment: Antagonist activity against muscarinic M2 receptor from guinea pig atria; format: functional; details: Cavia porcellus; target entry is the homologue from another species
T2 sequence (whole entry): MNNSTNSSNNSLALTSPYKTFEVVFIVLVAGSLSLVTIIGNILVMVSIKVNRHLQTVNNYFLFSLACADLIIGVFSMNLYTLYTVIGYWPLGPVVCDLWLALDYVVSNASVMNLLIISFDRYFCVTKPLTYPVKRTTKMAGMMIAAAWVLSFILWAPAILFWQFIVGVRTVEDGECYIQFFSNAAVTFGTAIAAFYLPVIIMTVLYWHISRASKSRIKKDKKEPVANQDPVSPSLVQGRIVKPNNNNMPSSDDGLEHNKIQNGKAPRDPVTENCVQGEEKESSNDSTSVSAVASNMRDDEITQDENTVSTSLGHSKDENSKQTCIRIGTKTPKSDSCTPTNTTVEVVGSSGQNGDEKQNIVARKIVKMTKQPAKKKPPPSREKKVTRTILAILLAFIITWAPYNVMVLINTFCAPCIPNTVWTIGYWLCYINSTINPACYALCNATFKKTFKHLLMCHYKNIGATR
Method in brief: (§1)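 Isolated guinea pig right atria in Krebs-Henseleit buffer; cumulative carbachol concentration-rate response curves before and after at least three increasing antagonist concentrations (5-min preincubation). Responses as % of maximal carbachol-induced rate inhibition without antagonist.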

[4] = biological target: T1, Muscarinic acetylcholine receptor (Homo sapiens); experiment: In vivo antimuscarinic activity to decrease carbachol-stimulated salivation in guinea pig; format: functional, organism-based; details: Cavia porcellus; target entry is the homologue from another species
Method in brief: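 Guinea pigs dosed sc with various antagonist doses; 30 min later carbachol 0.1 mg/kg ip; ability to respond to agonist scored 5-10 min afterwards.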

[5] = biological target: T2, Muscarinic acetylcholine receptor M2 (Homo sapiens); experiment: Antagonist activity against muscarinic M2 receptor from guinea pig atria; Non competitive; format: functional; details: Cavia porcellus; filed as antagonist; target entry is the homologue from another species; method in brief: as §1
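Throughout, for ID50: in vivo guinea pig assay: antimuscarinic effect measured as reduced salivation after carbachol stimulation.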

Muscarinic acetylcholine receptor M3 (Cavia porcellus), sequence (Q8VH26 1-587): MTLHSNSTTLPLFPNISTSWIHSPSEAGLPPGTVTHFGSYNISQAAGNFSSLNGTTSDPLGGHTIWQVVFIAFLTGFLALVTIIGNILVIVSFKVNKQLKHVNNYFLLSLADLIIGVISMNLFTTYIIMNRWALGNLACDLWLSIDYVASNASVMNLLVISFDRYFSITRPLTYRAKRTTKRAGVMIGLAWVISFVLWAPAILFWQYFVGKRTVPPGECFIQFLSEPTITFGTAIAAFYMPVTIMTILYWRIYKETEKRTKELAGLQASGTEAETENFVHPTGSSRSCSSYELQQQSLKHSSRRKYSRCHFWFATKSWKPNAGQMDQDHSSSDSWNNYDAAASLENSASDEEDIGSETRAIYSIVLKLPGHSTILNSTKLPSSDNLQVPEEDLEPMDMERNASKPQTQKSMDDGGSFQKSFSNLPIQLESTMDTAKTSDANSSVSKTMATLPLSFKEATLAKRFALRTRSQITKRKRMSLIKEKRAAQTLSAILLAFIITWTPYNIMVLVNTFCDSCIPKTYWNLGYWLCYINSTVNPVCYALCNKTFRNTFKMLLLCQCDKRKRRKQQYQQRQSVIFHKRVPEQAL

SMILES: O=C(CN1CCN(Cc2cccc(Cl)c2)CC1)C(O)(c1ccccc1)C1CCC1 (stereo not given)
- Kb [1]: 27 nM
- ID50 [2]: 8.3 mg/kg
- Kb [3]: 380 nM

SMILES: O=C(CN1CCC(O)CC1)C(O)(c1ccccc1)C1CCC1 (stereo not given)
- Kb [1]: 472 nM
- Kb [3]: 2340 nM

SMILES: O=C(CN1CCN(Cc2cccs2)CC1)C(O)(c1ccccc1)C1CCC1 (stereo not given)
- Kb [1]: 43.8 nM
- ID50 [2]: 25 mg/kg
- Kb [3]: 491 nM

SMILES: O=C(CN1CCN(C2CCC2)CC1)C(O)(c1ccccc1)C1CCC1 (stereo not given)
- Kb [1]: 230 nM
- ID50 [2]: 18.3 mg/kg
- Kb [3]: 1800 nM

SMILES: C=CCN1CCN(CC(=O)C(O)(c2ccccc2)C2CCC2)CC1 (stereo not given)
- Kb [1]: 60 nM
- ID50 [2]: 20.4 mg/kg
- Kb [3]: 299 nM

SMILES: CN(C)CCNCC(=O)C(O)(c1ccccc1)C1CCCCC1 (stereo not given)
- Kb [1]: 5.5 nM
- ED50 [4]: 0.13 mg/kg
- Kb [3]: 216 nM

SMILES: O=C(CN1CCN(Cc2ccccc2)CC1)C(O)(c1ccccc1)C1CCCCC1 (stereo not given)
- Kb [1]: 12 nM
- ID50 [2]: 4.38 mg/kg
- Kb [3]: 282 nM

SMILES: CCOC(=O)N1CCN(CC(=O)C(O)(c2ccccc2)C2CCCCC2)CC1 (stereo not given)
- Kb [1]: > 10000 nM
- Kb [3]: > 30000 nM

SMILES: O=C(CN1CCC(N2CCCC2)CC1)C(O)(c1ccccc1)C1CCCCC1 (stereo not given)
- Kb [1]: 349 nM
- Kb [3]: 4510 nM

SMILES: C#CCN1CCN(CC(=O)C(O)(c2ccccc2)C2CCCCC2)CC1 (stereo not given)
- Kb [1]: 260 nM
- Kb [3]: 5670 nM

SMILES: O=C(CN1CCN(CCc2ccccc2)CC1)C(O)(c1ccccc1)C1CCC1 (stereo not given)
- Kb [1]: 302 nM
- Kb [3]: > 1000 nM

SMILES: O=C(CN1CCN(Cc2ccc([N+](=O)[O-])cc2)CC1)C(O)(c1ccccc1)C1CCC1 (stereo not given)
- Kb [1]: 105 nM
- ID50 [2]: 21 mg/kg
- Kb [3]: 2700 nM

SMILES: O=C(CN1CCN(Cc2ccccc2Cl)CC1)C(O)(c1ccccc1)C1CCC1 (stereo not given)
- Kb [1]: 56 nM
- Kb [3]: > 10000 nM

SMILES: N#CCN1CCN(CC(=O)C(O)(c2ccccc2)C2CCC2)CC1 (stereo not given)
- Kb [1]: 2710 nM
- ID50 [2]: 35.7 mg/kg
- Kb [3]: > 30000 nM

SMILES: O=C(CN1CCN(Cc2ccccc2)CC1)C(O)(c1ccccc1)C1CC1 (stereo not given)
- Kb [1]: 24 nM
- ID50 [2]: 9.9 mg/kg
- Kb [3]: 225 nM

SMILES: Cc1ccccc1CN1CCN(CC(=O)C(O)(c2ccccc2)C2CCC2)CC1 (stereo not given)
- Kb [1]: 199 nM
- Kb [3]: > 1000 nM

SMILES: O=C(CN1CCN(Cc2ccccc2)CC1)C(O)(c1ccccc1)C1CCCC1 (stereo not given)
- Kb [1]: 2.6 nM
- ID50 [2]: 0.24 mg/kg
- Kb [3]: 78 nM

SMILES: CCOc1ccccc1N1CCN(CC(=O)C(O)(c2ccccc2)C2CCC2)CC1 (stereo not given)
- Kb [1]: > 10000 nM
- Kb [3]: > 10000 nM

SMILES: CCCN1CCN(CC(=O)C(O)(c2ccccc2)C2CCC2)CC1 (stereo not given)
- Kb [1]: 673 nM
- ID50 [2]: 31.1 mg/kg
- Kb [3]: 1190 nM

SMILES: O=C(CN1CCN(C/C=C\c2ccccc2)CC1)C(O)(c1ccccc1)C1CCC1 (stereo not given)
- Kb [1]: 9.92 nM
- ID50 [2]: 1.2 mg/kg
- Kb [3]: 2.3 nM

SMILES: COc1ccccc1N1CCN(CC(=O)C(O)(c2ccccc2)C2CCC2)CC1 (stereo not given)
- Kb [1]: > 10000 nM
- Kb [3]: > 10000 nM

SMILES: O=C(CN1CCN(Cc2ccc3c(c2)OCO3)CC1)C(O)(c1ccccc1)C1CCC1 (stereo not given)
- Kb [1]: 8 nM
- ED50 [4]: 4 mg/kg
- Kb [3]: 45 nM

SMILES: CC(C)=CCN1CCN(CC(=O)C(O)(c2ccccc2)C2CCC2)CC1 (stereo not given)
- Kb [1]: 22 nM
- ID50 [2]: 4.9 mg/kg
- Kb [3]: 305 nM

SMILES: O=C(CN1CCN(CC(=O)C(O)(c2ccccc2)C2CCC2)CC1)C(O)(c1ccccc1)C1CCC1 (stereo not given)
- Kb [1]: 207 nM
- Kb [3]: > 1000 nM

SMILES: O=C(CN1CCC(N2CCCC2)CC1)C(O)(c1ccccc1)C1CCC1 (stereo not given)
- Kb [1]: > 10000 nM
- Kb [3]: 2440 nM

SMILES: O=C(CN1CCN(Cc2ccco2)CC1)C(O)(c1ccccc1)C1CCC1 (stereo not given)
- Kb [1]: 750 nM
- Kb [3]: > 30000 nM

SMILES: O=C(CN1CCN(C(c2ccccc2)c2ccccc2)CC1)C(O)(c1ccccc1)C1CCC1 (stereo not given)
- Kb [1]: > 10000 nM
- Kb [3]: > 100000 nM

SMILES: O=C(CN1CCN(CC(=O)C(O)(c2ccccc2)C2CCC2)CC1)N1CCCC1 (stereo not given)
- Kb [1]: 210 nM
- Kb [3]: > 3000 nM

SMILES: CN1CCN(CC(=O)C(O)(c2ccccc2)C2CCCCC2)CC1 (stereo not given)
- Kb [1]: 15 nM
- ED50 [4]: 1.84 mg/kg
- Kb [3]: 210 nM

SMILES: COc1cccc(CN2CCN(CC(=O)C(O)(c3ccccc3)C3CCC3)CC2)c1 (stereo not given)
- Kb [1]: 17 nM
- Kb [3]: 136 nM

SMILES: Cc1ccc(CN2CCN(CC(=O)C(O)(c3ccccc3)C3CCC3)CC2)cc1 (stereo not given)
- Kb [1]: 11 nM
- ID50 [2]: 8.4 mg/kg
- Kb [3]: 82 nM

SMILES: C=CCN1CCN(CC(=O)C(O)(c2ccccc2)C2CCCCC2)CC1 (stereo not given)
- Kb [1]: 25.6 nM
- ID50 [2]: 21 mg/kg
- Kb [3]: 425 nM

SMILES: O=C(CN1CCN(c2ccccc2)CC1)C(O)(c1ccccc1)C1CCC1 (stereo not given)
- Kb [1]: 624 nM
- Kb [3]: > 30000 nM

SMILES: C=CCCN1CCN(CC(=O)C(O)(c2ccccc2)C2CCC2)CC1 (stereo not given)
- Kb [5]: Non-competitive antagonist
- Kb [1]: 35.6 nM
- ID50 [2]: 27.2 mg/kg

SMILES: O=C(CN1CCN(Cc2ccccc2)CC1)C(O)(c1ccccc1)c1ccccc1
- Kb [1]: 6 nM
- ID50 [2]: > 100 mg/kg
- Kb [3]: 1460 nM

SMILES: COc1ccc(CN2CCN(CC(=O)C(O)(c3ccccc3)C3CCC3)CC2)cc1 (stereo not given)
- Kb [1]: 27.9 nM
- ID50 [2]: 10.8 mg/kg
- Kb [3]: 263 nM

SMILES: O=C(CN1CCN(c2ccc([N+](=O)[O-])cc2)CC1)C(O)(c1ccccc1)C1CCC1 (stereo not given)
- Kb [1]: > 10000 nM
- Kb [3]: > 10000 nM

SMILES: CN1CCN(CC(=O)C(O)(c2ccccc2)C2CCC2)CC1 (stereo not given)
- Kb [1]: 13 nM
- ID50 [2]: 0.72 mg/kg
- Kb [3]: 79 nM

SMILES: O=C(CN1CCN(CCO)CC1)C(O)(c1ccccc1)C1CCCCC1 (stereo not given)
- Kb [1]: 53 nM
- ED50 [4]: > 10 mg/kg
- Kb [3]: 530 nM

SMILES: CC(C)CC(O)(C(=O)CN1CCN(Cc2ccccc2)CC1)c1ccccc1 (stereo not given)
- Kb [1]: 171 nM
- ID50 [2]: 43.4 mg/kg
- Kb [3]: > 3000 nM

SMILES: O=C(CN1CCNCC1)C(O)(c1ccccc1)C1CCC1 (stereo not given)
- Kb [1]: 87 nM
- ID50 [2]: 1.65 mg/kg
- Kb [3]: 940 nM

SMILES: C=C(C)CN1CCN(CC(=O)C(O)(c2ccccc2)C2CCC2)CC1 (stereo not given)
- Kb [1]: 100 nM
- ED50 [4]: 17 mg/kg
- Kb [3]: 551 nM

SMILES: O=C(CN1CCN(CCO)CC1)C(O)(c1ccccc1)C1CCC1 (stereo not given)
- Kb [1]: 185 nM
- ID50 [2]: 4.93 mg/kg
- Kb [3]: 2350 nM

SMILES: O=C(CN1CCN(Cc2ccc(Cl)cc2)CC1)C(O)(c1ccccc1)C1CCC1 (stereo not given)
- Kb [1]: 16 nM
- ID50 [2]: 9.8 mg/kg
- Kb [3]: 515 nM
